For 19 compounds, IC50 results are on record in ChEMBL document CHEMBL1135454, “SAR and X-ray. A new approach combining fragment-based screening and rational drug design: application to the discovery of nanomolar inhibitors of Src SH2” (J Med Chem, 2002).

Experiment [1] deals with T1, Proto-oncogene tyrosine-protein kinase Src (Homo sapiens, UniProt P12931). Put plainly: Binding affinity for Src protein tyrosine kinase SH2 domain using scintillation proximity binding assay (SPA). (In general: In a scintillation proximity assay essentially only radioactivity close to the scintillant gives light.)
Experiment [2] deals with T1, Proto-oncogene tyrosine-protein kinase Src. Nature of the experiment: Binding affinity for Src SH2 domain in scintillation proximity binding assay (SPA).
Experiment [3] shares this target. Nature of the experiment: (§1) Binding affinity for Src protein tyrosine kinase SH2 domain using surface plasmon resonance (SPR) assay. A general note: In SPR one partner is held on a chip, and binding of the other changes the refractive index at the surface.
Experiment [4] has the same target. Put plainly: Binding affinity towards Src protein tyrosine kinase SH2 domain using surface plasmon resonance (SPR) assay.
The target is the same in experiment [5]. The experiment is described as §1. In a few lines: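 Surface plasmon resonance with human Src SH2 domain (aa 145–251), E. coli-expressed and purified by cation exchange and gel filtration. Ligands compete for binding; IC50 reported.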
The source holds these as a separate data set.

Experiment [6] has the same target. Nature of the experiment: Binding affinity for Src SH2 domain in scintillation proximity binding assay (SPA) - inactive.
The target is the same in experiment [7]. Nature of the experiment: Binding affinity towards Src protein tyrosine kinase SH2 domain protein using scintillation proximity binding assay (SPA).
Experiment [8] has the same target. Nature of the experiment: Binding affinity towards Src protein tyrosine kinase SH2 domain using scintillation proximity binding assay (SPA).

T1 sequence (P12931 2-536 limits assumed): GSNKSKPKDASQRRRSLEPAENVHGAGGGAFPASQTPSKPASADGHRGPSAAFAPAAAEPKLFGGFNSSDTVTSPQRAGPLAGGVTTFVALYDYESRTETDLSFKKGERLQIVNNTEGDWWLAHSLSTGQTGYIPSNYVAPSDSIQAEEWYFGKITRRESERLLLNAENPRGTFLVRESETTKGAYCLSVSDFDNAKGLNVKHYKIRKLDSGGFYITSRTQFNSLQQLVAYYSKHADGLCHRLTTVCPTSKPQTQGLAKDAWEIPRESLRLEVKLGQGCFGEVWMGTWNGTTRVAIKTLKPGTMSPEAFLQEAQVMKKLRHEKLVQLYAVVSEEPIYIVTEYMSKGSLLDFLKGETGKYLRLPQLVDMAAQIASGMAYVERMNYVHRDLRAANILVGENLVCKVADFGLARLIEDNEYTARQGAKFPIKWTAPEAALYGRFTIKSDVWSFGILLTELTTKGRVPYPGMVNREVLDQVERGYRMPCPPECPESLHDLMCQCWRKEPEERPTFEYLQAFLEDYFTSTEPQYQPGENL

By IC50 is commonly meant the midpoint of a concentration-inhibition curve. Read a high IC50 as a need for much substance. `COc1cccc(C=O)c1OP(=O)(O)O` returned a half-maximal inhibitory concentration (IC50) in experiment [1] of 95 µM.

Turning to `O=Cc1ccccc1OP(=O)(O)O`, the results for the IC50 in experiment [2] and in experiment [3] were 80 µM and 300 µM, respectively.

Consider `O=Cc1cccc(OP(=O)(O)O)c1`, for which the IC50 in experiment [2] came to 600 µM; in experiment [3] it was 2100 µM. `COC(=O)c1cc(C[C@H](NC(C)=O)C(=O)N[C@H]2CCCCN(Cc3ccc(-c4ccccc4)cc3)C2=O)ccc1C(C(=O)O)C(=O)O` yielded a half-inhibitory concentration (IC50) in experiment [4] of 0.556 µM. Still for that read-out and setting: the result for `COC(=O)c1cc(C[C@@H](NC(C)=O)C(=O)N[C@H]2CCCCN(Cc3ccc(-c4ccccc4)cc3)C2=O)ccc1C(C(=O)O)C(=O)O` reads 0.007 µM. In the case of `Cc1cc(C=O)cc(C)c1OP(=O)(O)O`, the IC50 in experiment [5] worked out at 5000 µM.

As to `O=C(O)CC(CC(=O)O)c1ccccc1`, in experiment [6], the IC50 result is given as “Not Active”. Consider `CC[C@H](C)[C@H](NC(=O)[C@H](CCC(=O)O)NC(=O)[C@H](CCC(=O)O)NC(=O)[C@H](Cc1ccc(OP(=O)(O)O)cc1)NC(C)=O)C(N)=O`, for which the IC50 was 0.15 µM in experiment [2] and 0.001 µM in experiment [3]. `Cc1cc(C=O)c(OP(=O)(O)O)c(C=O)c1` came in with a half-inhibitory concentration (IC50) in experiment [2] of 39 µM. Turning to `O=C(O)C(c1ccc(O)cc1)S(=O)(=O)O` (stereo not drawn), the IC50 in experiment [7] is 190 µM. For `O=C(O)CC(C(=O)O)c1ccccc1` (stereo not drawn), in experiment [6], the IC50 entry was “Not Active”. `CC(CC(=O)O)(CC(=O)O)c1ccccc1`: the IC50 entry in experiment [6] was “Not Active”.

For the compound `Cc1ccc(C(C(=O)O)C(=O)O)c(COC=O)c1`, in experiment [8], the IC50 was 100 µM. For `O=S(=O)(O)C(O)c1ccccc1` (stereo not drawn), the IC50 result in experiment [6] was “Not Active”. For `Cc1ccc(CC(=O)O)c(C=O)c1`, the IC50 in experiment [2] worked out at 385 µM.

On to `O=C(O)C(c1ccccc1)S(=O)(=O)O` (stereo not drawn), for which the IC50 in experiment [8] stood at 192 µM. Consider `O=C(O)CC(CC(=O)O)(c1ccccc1)c1ccccc1`, for which the IC50 result in experiment [6] is on record as “Not Active”. Take `O=P(O)(O)Oc1ccccc1` [PHENYL DIHYDROGEN PHOSPHATE]: the IC50 stood at 5000 µM in experiment [3] and 300 µM in experiment [1]. For the compound `CCC(C(N)=O)(C(=O)O)c1ccccc1` (stereo not drawn) [PHENYLETHYLMALONAMIDE -], the IC50 result in experiment [6] is on record as “Not Active”.
